Test results as given in ChEMBL document CHEMBL4257505, “New tetrahydroisoquinoline-based P-glycoprotein modulators: decoration of the biphenyl core gives selective ligands” (Medchemcomm, 2018).
Activity calls are given as the source filed them.

Assays:
[1] = molecular target: T1, ATP-dependent translocase ABCB1 (Homo sapiens, UniProt P08183); experiment: Inhibition of MDR1 (unknown origin) expressed in MDCK cells assessed as reduction in calcein-AM efflux preincubated for 30 mins followed by calcein-AM addition measured after 30 mins by fluorescence assay; assay type: cell-based
T1 sequence (P08183 whole entry): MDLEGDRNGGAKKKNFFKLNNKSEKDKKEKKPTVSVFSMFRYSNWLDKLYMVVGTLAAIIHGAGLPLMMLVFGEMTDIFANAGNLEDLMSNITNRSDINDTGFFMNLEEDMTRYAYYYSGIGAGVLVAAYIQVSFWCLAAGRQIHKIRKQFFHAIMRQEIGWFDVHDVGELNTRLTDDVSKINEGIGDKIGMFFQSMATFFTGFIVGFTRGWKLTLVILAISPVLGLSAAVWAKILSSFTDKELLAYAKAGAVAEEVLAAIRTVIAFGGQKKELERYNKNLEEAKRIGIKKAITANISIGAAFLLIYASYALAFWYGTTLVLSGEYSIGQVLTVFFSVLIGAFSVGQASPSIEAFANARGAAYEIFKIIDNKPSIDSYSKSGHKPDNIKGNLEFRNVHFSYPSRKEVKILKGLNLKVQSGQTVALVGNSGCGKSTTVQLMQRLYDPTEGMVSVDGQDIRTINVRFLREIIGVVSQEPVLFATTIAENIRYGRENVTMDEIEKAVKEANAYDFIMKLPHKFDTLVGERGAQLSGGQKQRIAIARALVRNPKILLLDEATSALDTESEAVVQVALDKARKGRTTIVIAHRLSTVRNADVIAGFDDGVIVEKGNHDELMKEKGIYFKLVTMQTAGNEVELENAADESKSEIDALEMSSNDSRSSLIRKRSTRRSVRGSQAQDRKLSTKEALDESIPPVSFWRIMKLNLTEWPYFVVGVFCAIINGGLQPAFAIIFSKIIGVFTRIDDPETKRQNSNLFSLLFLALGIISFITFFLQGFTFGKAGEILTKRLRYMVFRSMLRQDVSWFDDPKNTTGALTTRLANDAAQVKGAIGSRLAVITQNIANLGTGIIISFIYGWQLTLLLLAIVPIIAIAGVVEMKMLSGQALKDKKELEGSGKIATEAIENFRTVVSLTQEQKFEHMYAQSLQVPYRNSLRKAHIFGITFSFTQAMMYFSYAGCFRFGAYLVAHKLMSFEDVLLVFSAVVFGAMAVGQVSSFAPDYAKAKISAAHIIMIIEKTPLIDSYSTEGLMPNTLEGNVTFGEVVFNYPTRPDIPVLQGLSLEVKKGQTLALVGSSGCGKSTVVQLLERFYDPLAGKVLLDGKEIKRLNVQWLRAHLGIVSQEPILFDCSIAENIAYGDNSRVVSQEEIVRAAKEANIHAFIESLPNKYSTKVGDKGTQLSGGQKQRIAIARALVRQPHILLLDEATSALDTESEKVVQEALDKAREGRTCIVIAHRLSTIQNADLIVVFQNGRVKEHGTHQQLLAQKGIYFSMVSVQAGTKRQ
Outline: (§1)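 Competition with P-gp-mediated efflux of the pro-fluorescent substrate calcein-AM in MDCK-MDR1 cells, reported as EC50. Means of three independent experiments, samples in duplicate.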

[2] = molecular target: T2, Multidrug resistance-associated protein 1 (Homo sapiens, UniProt P33527); experiment: Inhibition of MRP1 (unknown origin) expressed in MDCK cells assessed as reduction in calcein-AM efflux preincubated for 30 mins followed by calcein-AM addition measured after 30 mins by fluorescence assay; assay type: cell-based
T2 sequence (P33527 whole entry): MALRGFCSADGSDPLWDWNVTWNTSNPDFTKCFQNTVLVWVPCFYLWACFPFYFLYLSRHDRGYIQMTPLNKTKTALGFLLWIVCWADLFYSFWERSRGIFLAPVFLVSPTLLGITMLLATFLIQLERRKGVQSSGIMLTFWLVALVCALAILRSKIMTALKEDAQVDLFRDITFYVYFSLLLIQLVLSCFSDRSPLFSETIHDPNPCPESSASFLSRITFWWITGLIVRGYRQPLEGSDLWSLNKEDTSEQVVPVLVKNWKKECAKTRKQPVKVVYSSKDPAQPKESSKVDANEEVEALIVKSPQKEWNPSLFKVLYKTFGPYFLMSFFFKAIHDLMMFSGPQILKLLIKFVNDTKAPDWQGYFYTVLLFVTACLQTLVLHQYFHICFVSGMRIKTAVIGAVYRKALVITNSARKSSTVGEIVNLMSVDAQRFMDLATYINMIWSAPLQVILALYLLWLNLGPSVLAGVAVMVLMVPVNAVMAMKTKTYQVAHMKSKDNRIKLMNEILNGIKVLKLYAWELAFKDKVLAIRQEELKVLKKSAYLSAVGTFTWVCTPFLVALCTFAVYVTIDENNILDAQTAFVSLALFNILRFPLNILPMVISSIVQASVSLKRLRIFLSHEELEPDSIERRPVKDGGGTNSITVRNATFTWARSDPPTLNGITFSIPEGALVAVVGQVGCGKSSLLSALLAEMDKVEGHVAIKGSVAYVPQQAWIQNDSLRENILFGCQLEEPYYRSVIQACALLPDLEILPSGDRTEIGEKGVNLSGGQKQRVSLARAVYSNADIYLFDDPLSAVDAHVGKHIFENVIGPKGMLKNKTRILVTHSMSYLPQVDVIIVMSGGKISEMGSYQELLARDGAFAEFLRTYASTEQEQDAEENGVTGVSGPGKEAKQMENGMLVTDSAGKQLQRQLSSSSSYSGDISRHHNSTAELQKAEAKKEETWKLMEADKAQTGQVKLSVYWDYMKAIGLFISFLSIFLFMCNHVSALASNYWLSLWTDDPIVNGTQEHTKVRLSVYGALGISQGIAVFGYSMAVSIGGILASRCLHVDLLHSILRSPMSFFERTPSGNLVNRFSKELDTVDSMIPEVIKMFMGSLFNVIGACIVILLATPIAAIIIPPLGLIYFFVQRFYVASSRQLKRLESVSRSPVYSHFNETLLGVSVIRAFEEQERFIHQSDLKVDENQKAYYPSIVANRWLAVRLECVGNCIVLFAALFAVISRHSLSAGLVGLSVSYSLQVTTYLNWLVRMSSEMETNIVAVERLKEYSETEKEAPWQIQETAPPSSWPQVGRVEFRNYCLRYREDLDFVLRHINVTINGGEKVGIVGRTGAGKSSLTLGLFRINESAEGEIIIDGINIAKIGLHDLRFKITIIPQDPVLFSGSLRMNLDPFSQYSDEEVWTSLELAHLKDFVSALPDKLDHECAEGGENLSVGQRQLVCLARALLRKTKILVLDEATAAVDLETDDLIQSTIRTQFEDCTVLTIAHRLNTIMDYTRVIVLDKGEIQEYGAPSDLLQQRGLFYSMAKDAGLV
Outline: (§2)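 Interference with MRP1-mediated transport of pro-fluorescent calcein-AM, reported as EC50. Not active defined at 100 μM. Means of three independent experiments, duplicate samples.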

[3] = molecular target: T3, Broad substrate specificity ATP-binding cassette transporter ABCG2 (Homo sapiens, UniProt Q9UNQ0); experiment: Inhibition of BCRP (unknown origin) expressed in MDCK cells assessed as reduction in Hoechst 33342 efflux at 100 uM preincubated for 30 mins followed by Hoechst 3334 addition measured after 30 mins by fluorescence assay; assay type: cell-based; details: 0.5 h
T3 sequence (Q9UNQ0 whole entry): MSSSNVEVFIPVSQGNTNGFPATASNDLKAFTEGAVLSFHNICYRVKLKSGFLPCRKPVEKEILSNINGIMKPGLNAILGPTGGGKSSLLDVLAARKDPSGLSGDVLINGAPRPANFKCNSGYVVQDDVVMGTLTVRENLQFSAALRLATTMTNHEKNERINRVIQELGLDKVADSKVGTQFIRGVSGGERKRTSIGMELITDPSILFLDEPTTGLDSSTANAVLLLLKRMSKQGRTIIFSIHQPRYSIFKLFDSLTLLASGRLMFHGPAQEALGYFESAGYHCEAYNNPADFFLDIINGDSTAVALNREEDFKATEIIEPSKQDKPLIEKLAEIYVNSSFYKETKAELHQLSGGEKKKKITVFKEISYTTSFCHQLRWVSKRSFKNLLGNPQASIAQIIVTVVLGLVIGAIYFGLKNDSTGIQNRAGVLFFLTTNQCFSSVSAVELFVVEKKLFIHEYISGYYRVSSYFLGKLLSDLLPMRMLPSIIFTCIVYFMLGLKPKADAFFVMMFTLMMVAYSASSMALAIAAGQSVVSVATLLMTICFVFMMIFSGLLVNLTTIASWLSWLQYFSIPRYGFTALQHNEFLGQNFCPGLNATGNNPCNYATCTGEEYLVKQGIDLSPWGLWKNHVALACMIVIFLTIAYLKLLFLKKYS
Outline: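 Interference with BCRP-mediated transport of the fluorescent substrate Hoechst 33342. Not active defined at 100 μM. Means of three independent experiments, duplicate samples.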

[4] = molecular target: T1, ATP-dependent translocase ABCB1; experiment: Inhibition of MDR1 (unknown origin) expressed in MDCK cells assessed as reduction in ATP consumption after 2 hrs by ATPlite assay; assay type: cell-based
Outline: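 ATP cell level depletion measured in MDCK-MDR1 cells. Means of three independent experiments, samples analysed in duplicate.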

[5] = Efflux ratio of apparent permeability from basolateral to apical over apical to basolateral side in human Caco2 cells at 100 uM after 120 mins; assay type: ADME, cell-based; details: Caco-2
Outline: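 Bidirectional permeability across Caco-2 monolayers. Papp expressed as the basolateral-to-apical over apical-to-basolateral (BA/AB) ratio. Values from two independent experiments. A ratio >2 is read as substrate behaviour, <2 as inhibitor.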

MDCK [6] = experiment: Cytotoxicity against MDCK cells over-expressing MDR1 at 0.1 to 25 uM after 48 to 72 hrs by MTT assay; assay type: ADME, cell-based, Canis lupus familiaris; details: dog
[7] = molecular target: T1, ATP-dependent translocase ABCB1; experiment: Inhibition of MDR1 (unknown origin) expressed in MDCK cells assessed as increase in doxorubicin-induced cytotoxicity at 10 uM after 48 hrs by MTT assay relative to control; assay type: cell-based; set-up: scale not given: the % may be the effect or the level left
Outline: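 MDCK-MDR1 cells treated for 48 h with compound at 10 μM, alone or together with doxorubicin at 10 μM. Antiproliferative effect compared with doxorubicin 10 μM alone.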

MDCK [8] = experiment: Downregulation of MDR1 protein expression in MDCK-MDR1 cells at 10 uM after 48 hrs by immunoblot analysis; assay type: functional, cell-based; details: Canis lupus familiaris
Outline: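 Immunoblot of P-gp in MDCK-MDR1 cells treated at 10 μM for 48 h, with untreated cells as control. Protein extracted after incubation, actin used as loading control. Blot representative of 3 experiments.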

[9] = molecular target: T2, Multidrug resistance-associated protein 1; experiment: Inhibition of MRP1 (unknown origin) expressed in MDCK cells assessed as reduction in calcein-AM efflux at 100 uM preincubated for 30 mins followed by calcein-AM addition measured after 30 mins by fluorescence assay; assay type: cell-based; details: 0.5 h; outline: as §2
[10] = Inhibition of P-gp (unknown origin); set-up: species or system Homo sapiens; outline: as §1

SMILES	EC50 [1]	EC50 [2]	inhibition (INH) [3]	inhibition (INH) [4]	efflux ratio at 2 h, 100 µM [5]	Activity (MDCK [6])	Activity [7]	Activity (MDCK [8])	inhibition (INH) [9]	EC50 [10]
COc1cc2c(cc1OC)CN(Cc1ccc(-c3ccc(O)cc3OC)cc1)CC2	1.86 µM	62 µM	Not Active	Active	3.5	Non-Toxic	60%	inactive		
COc1cc2c(cc1OC)CN(Cc1ccc(-c3ccc(O)cc3[N+](=O)[O-])cc1)CC2	2.54 µM		Not Active	Active	11.2				Not Active	
COc1cc2c(cc1OC)CN(Cc1ccc(-c3ccc(O)c([N+](=O)[O-])c3)cc1)CC2	12.7 µM	28.9 µM	Not Active	Active	6.3					
COc1cc2c(cc1OC)CN(Cc1ccc(-c3ccc(O)cc3)c(OC)c1)CC2	1.51 µM	38 µM	Not Active	Active	4.4	Non-Toxic	15%	inactive		
COc1cc2c(cc1OC)CN(Cc1ccc(-c3ccc(O)cc3)c([N+](=O)[O-])c1)CC2	15.2 µM		Not Active	Active	2.9				Not Active	
COc1cc2c(cc1OC)CN(Cc1ccc(-c3ccc(O)cc3)c(F)c1)CC2	6.2 µM		Not Active	Active	3.7				Not Active	
COc1cc2c(cc1OC)CN(Cc1ccc(-c3ccc(O)cc3N)cc1)CC2	5.4 µM		Not Active	Active	4.5				Not Active	
COc1cc2c(cc1OC)CN(Cc1ccc(-c3ccc(O)cc3)cc1F)CC2	4.73 µM		Not Active	Active	4.1				Not Active	
COc1cc2c(cc1OC)CN(Cc1ccc(-c3ccc(O)cc3)cc1[N+](=O)[O-])CC2	8.4 µM		Not Active	Active	5.8				Not Active	
COc1cc(-c2ccc(O)cc2)ccc1CN1CCc2cc(OC)c(OC)cc2C1	1.6 µM		Not Active	Active	4.5	Non-Toxic	15%	inactive	Not Active	
COc1cc2c(cc1OC)CN(Cc1ccc(-c3ccc(O)cc3)cc1)CC2				Active			20%	inactive		0.69 µM
COc1cc2c(cc1OC)CN(Cc1ccc(-c3ccc(O)cc3F)cc1)CC2	2.17 µM		Not Active	Active	4.5				Not Active	
COc1cc(-c2ccc(CN3CCc4cc(OC)c(OC)cc4C3)cc2)ccc1O	2 µM		Not Active	Active	3.9				Not Active	
COc1cc2c(cc1OC)CN(Cc1ccc(-c3ccc(O)c(F)c3)cc1)CC2	2.8 µM		Not Active	Active	4.9				Not Active	
COc1cc2c(cc1OC)CN(Cc1ccc(-c3ccc(O)c(N)c3)cc1)CC2	6.9 µM		Not Active	Active	7.5				Not Active	
